Experimental data of several laboratories.
Compare with care: the assays were run in different laboratories.
Organism: Pseudomonas aeruginosa
Effect on: microbial growth

SMILES	assay	test system	setting	MIC
Cc1ccc2nc(-c3ccc(Cl)cc3)n(Cc3ccccc3)c2c1	broth dilution	ATCC27853	–	64 µg/mL
CC(C)Oc1c(NC(=O)c2ccc(NC(=O)[C@H](CC(N)=O)NC(=O)c3ccc(NC(=O)C(C)Oc4ccc(C#N)cc4)cc3)cc2)ccc(C(=O)Nc2ccc(C(=O)O)cc2)c1O (stereo partly shown)	–	PA14	–	> 64 µg/mL
CC1=NN(CNc2ccc(C(=O)O)cc2)C(=O)C1=NNn1c(-c2ccccc2)nc2ccccc2c1=O	broth dilution	–	24 h	50.5 µM
CC(C)CC1NC(=O)C(C(=O)NC(C(=O)NC2C(=O)N3C2SC(C)(C)C3C(=O)O)c2ccccc2)=C1O (stereo not shown)	–	–	–	12.5 µg/mL
C/C(O)=C1\C(=O)C(CC(C)C)N(C(=O)C=Cc2ccccc2)C1=O (stereo not shown)	–	PA01	–	> 200 µg/mL
CCCc1nc(N(C)C)c2c(c1O)C(=O)C1=C(O)[C@]3(O)C(=O)C(C(N)=O)=C(O)[C@@H](N(C)C)[C@@H]3C[C@@H]1C2.Cl.Cl	broth dilution	ATCC27853	–	> 32 µg/mL
CC1(C)S[C@@H]2[C@H](NC(=O)C(C(=O)O)c3ccccc3)C(=O)N2[C@H]1C(=O)O (stereo partly shown)	broth dilution	–	clinical isolate	> 200 µM
CC1=NN(CNc2ccccc2[N+](=O)[O-])C(=O)C1=NNn1c(-c2ccccc2)nc2ccccc2c1=O	broth dilution	–	24 h	50.4 µM
CC(C)Oc1c(NC(=O)c2ccc(NC(=O)[C@H](CC(N)=O)NC(=O)c3ccc(C#Cc4ccc(C#N)cc4)cc3)cc2)ccc(C(=O)Nc2ccc(C(=O)O)cc2)c1O	–	PA14	–	> 64 µg/mL
CC[C@H]1OC(=O)[C@H](C)[C@@H](O[C@H]2C[C@@](C)(OC)[C@@H](O)[C@H](C)O2)[C@H](C)[C@@H](O[C@@H]2O[C@H](C)C[C@H](N(C)C)[C@H]2O)[C@](C)(O)C[C@@H](C)CN(C)[C@H](C)[C@@H](O)[C@]1(C)O	broth dilution	–	–	100 µg/mL
CC(C)Oc1c(NC(=O)c2ccc(NC(=O)[C@H](CC(N)=O)NC(=O)c3ccc(NC(=O)c4ccc(C#N)cc4)cc3)cc2)ccc(C(=O)Nc2cccc(C(=O)O)c2)c1O	–	PA14	–	> 64 µg/mL
Cc1nc(Cl)c2c(c1O)C(=O)C1=C(O)[C@]3(O)C(=O)C(C(N)=O)=C(O)[C@@H](N(C)C)[C@@H]3C[C@@H]1C2.Cl	broth dilution	ATCC27853	–	> 32 µg/mL
CN(C)C1CN(Cc2ccc3cc4c(c(O)c3c2)C(=O)C2=C(O)[C@]3(O)C(=O)C(C(N)=O)=C(O)[C@@H](N(C)C)[C@@H]3C[C@@H]2C4)C1	broth dilution	ATCC27853	–	32 µg/mL
CC(C)Oc1c(-n2cc(-c3ccc(NC(=O)C(CC(N)=O)NC(=O)c4ccc(NC(=O)c5ccc(C#N)cc5)cc4)cc3)nn2)ccc(C(=O)Nc2ccc(C(=O)O)cc2)c1O (stereo not shown)	–	PA14	–	8 µg/mL
COc1c(C)c(OC(C)=O)c(C)c(O)c1C(=O)/C=C/c1ccccc1	broth dilution	ATCC27853	–	5000 µg/mL
CC(C)Oc1c(NC(=O)c2ccc(NC(=O)[C@H](CC(N)=O)NC(=O)c3ccc(-c4nn[nH]c4-c4ccc(C#N)cc4)cc3)cc2)ccc(C(=O)Nc2ccc(C(=O)O)cc2)c1O	–	PA14	–	> 64 µg/mL
O=C(CCCCCCCC[P+](c1ccccc1)(c1ccccc1)c1ccccc1)Nc1ccc(O)c(O)c1.[Br-]	broth dilution	ATCC27853	18 h	> 32 µg/mL
CC(C)(C)Oc1ccc(CC2NC(=O)C(C(=O)NC(C(=O)NC3C(=O)N4C3SC(C)(C)C4C(=O)O)c3ccccc3)=C2O)cc1 (stereo not shown)	–	–	–	12.5 µg/mL
C[C@H]1[C@H](NC(=O)/C(=N\OC(C)(C)C(=O)O)c2csc(N)n2)C(=O)N1S(=O)(=O)O	agar dilution	ATCC27	–	4 µg/mL

SMILES	assay	test system	setting	MIC
CCCc1nc(Cl)c2c(c1O)C(=O)C1=C(O)[C@]3(O)C(=O)C(C(N)=O)=C(O)[C@@H](N(C)C)[C@@H]3C[C@@H]1C2.Cl	broth dilution	ATCC27853	–	> 32 µg/mL
O=C(CCc1cc(O)c(O)c(O)c1)NCCCCCCCC[P+](c1ccccc1)(c1ccccc1)c1ccccc1.[Br-]	broth dilution	ATCC27853	18 h	> 32 µg/mL
CCCCCCC#Cc1cncc(-c2nnc(SCc3ccc(Cl)cc3)n2C)c1	–	–	–	≥ 20 µg/mL
CC1COc2c(N3CCN(C)CC3)c(F)cc3c(=O)c(C(=O)O)cn1c23 (stereo not shown)	broth dilution	PAO1	–	1 µg/mL
C/C(=C\c1ccc(O)cc1)C(=O)Nc1ccc(C(=O)N[C@@H](CC(N)=O)C(=O)Nc2ccc(C(=O)Nc3ccc(C(=O)Nc4ccc(C(=O)O)cc4)c(O)c3OC(C)C)cc2)cc1	–	PA14	–	1 µg/mL
CCCCC(=O)N1C(=O)/C(=C(/C)O)C(=O)C1CC(C)C (stereo not shown)	–	PA01	–	> 200 µg/mL
O=C(O)c1cn(C2CC2)c2cc(N3CCNCC3)c(F)cc2c1=O	broth dilution	ATCC10145	18 h	> 5 µg/mL
COc1ccc(NCc2ccc(Oc3ccccn3)cc2)cc1	–	–	–	> 25 µg/mL
Cc1ccc(C)n1-c1ccc(-c2nnc(-c3ccccc3[N+](=O)[O-])[nH]2)cc1	broth dilution	ATCC10145	18 h	250 µg/mL
CC(C)Oc1c(NC(=O)c2ccc(NC(=O)[C@H](CC(N)=O)NC(=O)c3ccc(NC(=O)c4ccc(C#N)cc4)cc3)cc2)ccc(C(=O)Nc2ccncc2)c1O	–	PA14	–	> 64 µg/mL
O=c1cc(-c2ccc(O)cc2)oc2cc(O)cc(O)c12	broth dilution	PAO1	–	128 µg/mL
CN(C)c1c2c(c(O)c3cc(F)ccc13)C(=O)C1=C(O)[C@]3(O)C(=O)C(C(N)=O)=C(O)[C@@H](N(C)C)[C@@H]3C[C@@H]1C2	broth dilution	ATCC27853	–	> 32 µg/mL
Fc1ccc(-c2nc3ccccc3n2Cc2ccccc2)cc1	broth dilution	ATCC27853	–	128 µg/mL
Cc1ccc(C)n1-c1ccc(-c2nnc(S)s2)cc1	broth dilution	ATCC10145	18 h	2 µg/mL
COc1c(C)c(OS(=O)(=O)c2ccc3ccccc3c2)c(C)c(O)c1C(=O)/C=C/c1ccccc1	broth dilution	ATCC27853	–	5000 µg/mL
CC(C)CCNc1nc(Cl)c2c(c1O)C(=O)C1=C(O)[C@]3(O)C(=O)C(C(N)=O)=C(O)[C@@H](N(C)C)[C@@H]3C[C@@H]1C2.Cl.Cl.Cl	broth dilution	ATCC27853	–	> 32 µg/mL
O=C(O)c1cn(C2CC2)c2cc(N3CCNCC3)c(F)cc2c1=O	–	–	–	1.6 µg/mL
C[C@@H](O)[C@H]1C(=O)N2C(C(=O)O)=C(S[C@@H]3CN[C@H](C(=O)N(C)C)C3)[C@H](C)[C@H]12	broth dilution	–	24 h	0.25 µg/mL
